# Experimental data: ChEMBL document CHEMBL4689842, “EUbOPEN Chemogenomics Library wave 1” (2021)
# Tested on: U2OS
# Assay: Multiplex assay against U2OS
# Format: toxicity, cell-based
# Conditions: human
# How it was run: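 With compound added, live cells were imaged on a CQ1 microscope at 37°C and 5% CO2; staining with Hoechst33342, BioTracker Green Microtubule Cytoskeleton Dye, MitoTracker Red and Annexin V Alexa Fluor 680 had been done at seeding. The CellPathfinder machine-learning gating scheme split cells into Hoechst high-intensity objects or normal cells, normal cells into healthy, pyknosed or fragmented nuclei, and pyknosed cells into mitotic or apoptotic. The tubulin, mitochondrial-mass and membrane-permeability phenotypes are per cents of healthy-nucleus cells.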
# [1] = 12 h, 1 µM, compound concentration 1 uM, replicate 1
# [2] = 12 h, 1 µM, compound concentration 1 uM, replicate 2
# [3] = 12 h, 10 µM, compound concentration 10 uM, replicate 1
# [4] = 12 h, 10 µM, compound concentration 10 uM, replicate 2
# [5] = 24 h, 1 µM, compound concentration 1 uM, replicate 1
# [6] = 24 h, 1 µM, compound concentration 1 uM, replicate 2
# [7] = 24 h, 10 µM, compound concentration 10 uM, replicate 1
# [8] = 24 h, 10 µM, compound concentration 10 uM, replicate 2
# [9] = 48 h, 1 µM, compound concentration 1 uM, replicate 1
# [10] = 48 h, 1 µM, compound concentration 1 uM, replicate 2
# [11] = 48 h, 10 µM, compound concentration 10 uM, replicate 1
# [12] = 48 h, 10 µM, compound concentration 10 uM, replicate 2
smiles,measurement,setting,value
CC(C)CC(=O)Nc1[nH]nc2c1CN(C(=O)C1CCN(C)CC1)C2(C)C [PHA-793887],Population Apoptotic (%),[1],25%
same,Population Fragmented Nuclei (%),[1],3%
same,Population Healthy Nuclei (%),[1],92%
same,Population Hoechst High Intensity Objects (%),[1],1%
same,Population Membrane Permeable-Phenotype (%),[1],8%
same,Population Mitochondria Different-Phenotype (%),[1],30%
same,Population Mitotic Cells (%),[1],75%
same,Population Normal (%),[1],98%
same,Population Tubulin-Different-Phenotype (%),[1],30%
same,Total Cell Count,[1],161
same,Population Apoptotic (%),[2],20%
same,Population Fragmented Nuclei (%),[2],8%
same,Population Healthy Nuclei (%),[2],87%
same,Population Hoechst High Intensity Objects (%),[2],11%
same,Population Membrane Permeable-Phenotype (%),[2],9%
same,Population Mitochondria Different-Phenotype (%),[2],39%
same,Population Mitotic Cells (%),[2],80%
same,Population Normal (%),[2],88%
same,Population Pyknosed Nuclei (%),[2],4%
same,Population Tubulin-Different-Phenotype (%),[2],35%
same,Total Cell Count,[2],87
same,Population Apoptotic (%),[3],72%
same,Population Fragmented Nuclei (%),[3],17%
same,Population Healthy Nuclei (%),[3],68%
same,Population Hoechst High Intensity Objects (%),[3],3%
same,Population Membrane Permeable-Phenotype (%),[3],12%
same,Population Mitochondria Different-Phenotype (%),[3],29%
same,Population Mitotic Cells (%),[3],28%
same,Population Normal (%),[3],96%
same,Population Pyknosed Nuclei (%),[3],13%
same,Population Tubulin-Different-Phenotype (%),[3],32%
same,Total Cell Count,[3],188
same,Population Apoptotic (%),[4],50%
same,Population Fragmented Nuclei (%),[4],11%
same,Population Healthy Nuclei (%),[4],78%
same,Population Hoechst High Intensity Objects (%),[4],14%
same,Population Membrane Permeable-Phenotype (%),[4],21%
same,Population Mitochondria Different-Phenotype (%),[4],34%
same,Population Mitotic Cells (%),[4],50%
same,Population Normal (%),[4],85%
same,Population Pyknosed Nuclei (%),[4],10%
same,Population Tubulin-Different-Phenotype (%),[4],26%
same,Total Cell Count,[4],136
same,Population Apoptotic (%),[5],22%
same,Population Fragmented Nuclei (%),[5],5%
same,Population Healthy Nuclei (%),[5],91%
same,Population Hoechst High Intensity Objects (%),[5],1%
same,Population Membrane Permeable-Phenotype (%),[5],3%
same,Population Mitochondria Different-Phenotype (%),[5],24%
same,Population Mitotic Cells (%),[5],77%
same,Population Normal (%),[5],98%
same,Population Pyknosed Nuclei (%),[5],3%
same,Population Tubulin-Different-Phenotype (%),[5],29%
same,Total Cell Count,[5],148
same,Population Apoptotic (%),[6],50%
same,Population Fragmented Nuclei (%),[6],9%
same,Population Healthy Nuclei (%),[6],85%
same,Population Hoechst High Intensity Objects (%),[6],2%
same,Population Membrane Permeable-Phenotype (%),[6],9%
same,Population Mitochondria Different-Phenotype (%),[6],43%
same,Population Mitotic Cells (%),[6],50%
same,Population Normal (%),[6],97%
same,Population Pyknosed Nuclei (%),[6],4%
same,Population Tubulin-Different-Phenotype (%),[6],34%
same,Total Cell Count,[6],82
same,Population Apoptotic (%),[7],72%
same,Population Fragmented Nuclei (%),[7],9%
same,Population Healthy Nuclei (%),[7],73%
same,Population Hoechst High Intensity Objects (%),[7],4%
same,Population Membrane Permeable-Phenotype (%),[7],24%
same,Population Mitochondria Different-Phenotype (%),[7],45%
same,Population Mitotic Cells (%),[7],27%
same,Population Normal (%),[7],95%
same,Population Pyknosed Nuclei (%),[7],17%
same,Population Tubulin-Different-Phenotype (%),[7],33%
same,Total Cell Count,[7],287
same,Population Apoptotic (%),[8],55%
same,Population Fragmented Nuclei (%),[8],19%
same,Population Healthy Nuclei (%),[8],69%
same,Population Hoechst High Intensity Objects (%),[8],16%
same,Population Membrane Permeable-Phenotype (%),[8],21%
same,Population Mitochondria Different-Phenotype (%),[8],36%
same,Population Mitotic Cells (%),[8],44%
same,Population Normal (%),[8],83%
same,Population Pyknosed Nuclei (%),[8],10%
same,Population Tubulin-Different-Phenotype (%),[8],29%
same,Total Cell Count,[8],172
CCCSc1nc(N[C@@H]2C[C@H]2c2ccc(F)c(F)c2)c2nnn([C@@H]3C[C@H](OCCO)[C@@H](O)[C@H]3O)c2n1 [TICAGRELOR],Population Apoptotic (%),[1],23%
same,Population Fragmented Nuclei (%),[1],11%
same,Population Healthy Nuclei (%),[1],74%
same,Population Hoechst High Intensity Objects (%),[1],6%
same,Population Membrane Permeable-Phenotype (%),[1],4%
same,Population Mitochondria Different-Phenotype (%),[1],21%
same,Population Mitotic Cells (%),[1],76%
same,Population Normal (%),[1],93%
same,Population Pyknosed Nuclei (%),[1],14%
same,Population Tubulin-Different-Phenotype (%),[1],10%
same,Total Cell Count,[1],116
same,Population Apoptotic (%),[2],66%
same,Population Fragmented Nuclei (%),[2],1%
same,Population Healthy Nuclei (%),[2],93%
same,Population Hoechst High Intensity Objects (%),[2],5%
same,Population Membrane Permeable-Phenotype (%),[2],5%
same,Population Mitochondria Different-Phenotype (%),[2],18%
same,Population Mitotic Cells (%),[2],33%
same,Population Normal (%),[2],94%
same,Population Pyknosed Nuclei (%),[2],4%
same,Population Tubulin-Different-Phenotype (%),[2],13%
same,Total Cell Count,[2],82
same,Population Apoptotic (%),[3],87%
same,Population Fragmented Nuclei (%),[3],16%
same,Population Healthy Nuclei (%),[3],64%
same,Population Hoechst High Intensity Objects (%),[3],7%
same,Population Membrane Permeable-Phenotype (%),[3],37%
same,Population Mitochondria Different-Phenotype (%),[3],99%
same,Population Mitotic Cells (%),[3],12%
same,Population Normal (%),[3],92%
same,Population Pyknosed Nuclei (%),[3],19%
same,Population Tubulin-Different-Phenotype (%),[3],100%
same,Total Cell Count,[3],125
same,Population Apoptotic (%),[4],75%
same,Population Fragmented Nuclei (%),[4],7%
same,Population Healthy Nuclei (%),[4],79%
same,Population Hoechst High Intensity Objects (%),[4],11%
same,Population Membrane Permeable-Phenotype (%),[4],43%
same,Population Mitochondria Different-Phenotype (%),[4],98%
same,Population Mitotic Cells (%),[4],25%
same,Population Normal (%),[4],88%
same,Population Pyknosed Nuclei (%),[4],12%
same,Population Tubulin-Different-Phenotype (%),[4],96%
same,Total Cell Count,[4],67
same,Population Apoptotic (%),[5],9%
same,Population Fragmented Nuclei (%),[5],7%
same,Population Healthy Nuclei (%),[5],84%
same,Population Hoechst High Intensity Objects (%),[5],7%
same,Population Membrane Permeable-Phenotype (%),[5],3%
same,Population Mitochondria Different-Phenotype (%),[5],10%
same,Population Mitotic Cells (%),[5],90%
same,Population Normal (%),[5],92%
same,Population Pyknosed Nuclei (%),[5],7%
same,Population Tubulin-Different-Phenotype (%),[5],6%
same,Total Cell Count,[5],116
same,Population Apoptotic (%),[6],57%
same,Population Fragmented Nuclei (%),[6],3%
same,Population Healthy Nuclei (%),[6],87%
same,Population Hoechst High Intensity Objects (%),[6],2%
same,Population Membrane Permeable-Phenotype (%),[6],4%
same,Population Mitochondria Different-Phenotype (%),[6],20%
same,Population Mitotic Cells (%),[6],42%
same,Population Normal (%),[6],97%
same,Population Pyknosed Nuclei (%),[6],8%
same,Population Tubulin-Different-Phenotype (%),[6],11%
same,Total Cell Count,[6],81
same,Population Apoptotic (%),[7],94%
same,Population Fragmented Nuclei (%),[7],18%
same,Population Healthy Nuclei (%),[7],58%
same,Population Hoechst High Intensity Objects (%),[7],6%
same,Population Membrane Permeable-Phenotype (%),[7],55%
same,Population Mitochondria Different-Phenotype (%),[7],100%
same,Population Mitotic Cells (%),[7],5%
same,Population Normal (%),[7],93%
same,Population Pyknosed Nuclei (%),[7],22%
same,Total Cell Count,[7],155
same,Population Apoptotic (%),[8],83%
same,Population Fragmented Nuclei (%),[8],7%
same,Population Healthy Nuclei (%),[8],73%
same,Population Hoechst High Intensity Objects (%),[8],8%
same,Population Membrane Permeable-Phenotype (%),[8],65%
same,Population Mitochondria Different-Phenotype (%),[8],97%
same,Population Mitotic Cells (%),[8],16%
same,Population Normal (%),[8],91%
same,Population Pyknosed Nuclei (%),[8],19%
same,Population Tubulin-Different-Phenotype (%),[8],97%
same,Total Cell Count,[8],80
same,Population Apoptotic (%),[9],69%
same,Population Fragmented Nuclei (%),[9],6%
same,Population Healthy Nuclei (%),[9],87%
same,Population Hoechst High Intensity Objects (%),[9],4%
same,Population Mitochondria Different-Phenotype (%),[9],7%
same,Population Mitotic Cells (%),[9],30%
same,Population Normal (%),[9],95%
same,Population Pyknosed Nuclei (%),[9],5%
same,Population Tubulin-Different-Phenotype (%),[9],3%
same,Total Cell Count,[9],107
same,Population Apoptotic (%),[10],25%
same,Population Fragmented Nuclei (%),[10],4%
same,Population Healthy Nuclei (%),[10],88%
same,Population Hoechst High Intensity Objects (%),[10],3%
same,Population Membrane Permeable-Phenotype (%),[10],2%
same,Population Mitochondria Different-Phenotype (%),[10],12%
same,Population Mitotic Cells (%),[10],75%
same,Population Normal (%),[10],96%
same,Population Pyknosed Nuclei (%),[10],6%
same,Population Tubulin-Different-Phenotype (%),[10],9%
same,Total Cell Count,[10],74
same,Population Apoptotic (%),[11],89%
same,Population Fragmented Nuclei (%),[11],25%
same,Population Healthy Nuclei (%),[11],38%
same,Population Hoechst High Intensity Objects (%),[11],8%
same,Population Membrane Permeable-Phenotype (%),[11],60%
same,Population Mitochondria Different-Phenotype (%),[11],94%
same,Population Mitotic Cells (%),[11],10%
same,Population Normal (%),[11],91%
same,Population Pyknosed Nuclei (%),[11],36%
same,Population Tubulin-Different-Phenotype (%),[11],98%
same,Total Cell Count,[11],230
same,Population Apoptotic (%),[12],71%
same,Population Fragmented Nuclei (%),[12],17%
same,Population Healthy Nuclei (%),[12],60%
same,Population Hoechst High Intensity Objects (%),[12],11%
same,Population Membrane Permeable-Phenotype (%),[12],74%
same,Population Mitochondria Different-Phenotype (%),[12],97%
same,Population Mitotic Cells (%),[12],28%
same,Population Normal (%),[12],88%
same,Population Pyknosed Nuclei (%),[12],21%
same,Population Tubulin-Different-Phenotype (%),[12],97%
same,Total Cell Count,[12],130
